We go through 19 molecules from ChEMBL document CHEMBL4715770, “Inhibition of Low Molecular Weight Protein Tyrosine Phosphatase by an Induced-Fit Mechanism” (J Med Chem, 2016).

Calls of active or inactive are those of the source. The rule behind the calls is not given here.

In assay [1] the target is T1, Low molecular weight phosphotyrosine protein phosphatase (Homo sapiens, UniProt P24666).
T1 sequence (P24666 whole entry): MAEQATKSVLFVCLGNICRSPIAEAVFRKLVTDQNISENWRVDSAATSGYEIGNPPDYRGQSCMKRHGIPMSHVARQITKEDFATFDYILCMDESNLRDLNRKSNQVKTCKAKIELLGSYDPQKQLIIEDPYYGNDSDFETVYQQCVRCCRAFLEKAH
As to the kind of experiment: Inhibition of His-tagged LMW-PTP isoform A (unknown origin) expressed in Escherichia coli BL21 cells using para-nitrophenyl phosphate as substrate incubated for 5 to 10 mins by microplate reader based spectrophotometric analysis.

The target in assay [2] is T2, Dual specificity protein phosphatase 23 (Homo sapiens, UniProt Q9BVJ7).
T2 sequence (Q9BVJ7 whole entry): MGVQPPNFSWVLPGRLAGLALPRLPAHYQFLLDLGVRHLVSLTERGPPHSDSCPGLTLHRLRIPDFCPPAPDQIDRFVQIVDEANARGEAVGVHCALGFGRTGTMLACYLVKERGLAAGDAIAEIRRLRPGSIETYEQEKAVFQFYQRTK
Briefly: Inhibition of His-tagged VHZ (unknown origin) expressed in Escherichia coli BL21 cells using para-nitrophenyl phosphate as substrate incubated for 5 to 10 mins by microplate reader based spectrophotometric analysis.

Assay [3] in a line: Inhibition of His-tagged PTP-H1 (unknown origin) expressed in Escherichia coli BL21 cells using para-nitrophenyl phosphate as substrate incubated for 5 to 10 mins by microplate reader based spectrophotometric analysis. Also noted: species or system Homo sapiens. Summed up: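 Enzyme at 5-20 nM was added to substrate plus a range of inhibitor concentrations and run 5-10 min at room temperature. Quenched with 5N NaOH and p-nitrophenol read at 405 nm (ε 18,000 M-1cm-1), with a no-enzyme background correction. IC50 from curve fitting.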

Assay [4] deals with T1, Low molecular weight phosphotyrosine protein phosphatase. Briefly: Competitive inhibition of His-tagged LMW-PTP isoform A (unknown origin) expressed in Escherichia coli BL21 cells using para-nitrophenyl phosphate as substrate by Lineweaver-Burk plot analysis. The method in brief: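 Recombinant enzyme Ni-NTA purified (Tris pH 7.8, 500 mM NaCl, 250 mM imidazole elution), then Sephadex G75. pNPP hydrolysis in 50 mM 3,3-dimethylglutarate, pH 7.0, 25 °C. Enzyme added last to mixes of varied pNPP and inhibitor concentrations, 5-10 min, NaOH quench. p-nitrophenol read at 405 nm (ε 18,000 M-1cm-1), no-enzyme blank subtracted. Ki fitted by enzyme-kinetics regression.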

The target in assay [5] is T3, RNA polymerase II subunit A C-terminal domain phosphatase SSU72 (Homo sapiens, UniProt Q9NP77).
T3 sequence (Q9NP77 whole entry): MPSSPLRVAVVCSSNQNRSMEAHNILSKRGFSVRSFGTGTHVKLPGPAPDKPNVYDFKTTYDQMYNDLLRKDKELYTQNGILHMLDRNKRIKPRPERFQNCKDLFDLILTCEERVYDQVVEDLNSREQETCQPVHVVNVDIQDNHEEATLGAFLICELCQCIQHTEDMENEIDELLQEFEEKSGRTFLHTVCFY
Briefly: Inhibition of His-tagged SSu72 (unknown origin) expressed in Escherichia coli BL21 cells using para-nitrophenyl phosphate as substrate incubated for 5 to 10 mins by microplate reader based spectrophotometric analysis.

For assay [6], the target named is T1, Low molecular weight phosphotyrosine protein phosphatase. As to the kind of experiment: Competitive inhibition of LMW-PTP isoform B (unknown origin) using para-nitrophenyl phosphate as substrate by Lineweaver-Burk plot analysis. The method in brief: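 Recombinant His-tagged LMW-PTP from E. coli, Ni-NTA then Sephadex G75 purified. pNPP hydrolysis in 50 mM 3,3-dimethylglutarate buffer, pH 7.0, 25 °C. Reaction started by adding enzyme to mixes of varied pNPP and varied inhibitor concentrations, run 5-10 min, quenched with 5N NaOH. p-Nitrophenol read at 405 nm, blank without enzyme subtracted. Ki from enzyme-kinetics fitting.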

The target of assay [7] is Tyrosine-protein phosphatase non-receptor type 13 (Homo sapiens, UniProt Q12923). Briefly: Inhibition of His-tagged FAP1 (unknown origin) expressed in Escherichia coli BL21 cells using para-nitrophenyl phosphate as substrate incubated for 5 to 10 mins by microplate reader based spectrophotometric analysis.
Assay [8] concerns the target Low molecular weight phosphotyrosine protein phosphatase (Homo sapiens) (UniProt P24666). Briefly: Inhibition of LMW-PTP isoform A in human HepG2 cells assessed as increase in insulin-induced Akt phosphorylation at 16 uM pretreated for 2 hrs followed by insulin stimulation and measured after 30 mins by Western blot analysis. The assay is classed as cell-based. Summed up:
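HepG2 cells in DMEM with 10% FBS at 37 °C and 5% CO2 were grown to 60-80% confluence and serum-starved overnight. They were given vehicle or compound for 2 h, then 50 nM insulin for 30 min. Lysates were run on 10% SDS-PAGE and immunoblotted for phospho-AKT and total AKT with ECL detection. Densitometric pAKT/AKT ratios were normalized to vehicle.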
Background: A western blot detects proteins with antibodies after separation by electrophoresis.

Sequence of Tyrosine-protein phosphatase non-receptor type 13 (Q12923 whole entry, canonical isoform): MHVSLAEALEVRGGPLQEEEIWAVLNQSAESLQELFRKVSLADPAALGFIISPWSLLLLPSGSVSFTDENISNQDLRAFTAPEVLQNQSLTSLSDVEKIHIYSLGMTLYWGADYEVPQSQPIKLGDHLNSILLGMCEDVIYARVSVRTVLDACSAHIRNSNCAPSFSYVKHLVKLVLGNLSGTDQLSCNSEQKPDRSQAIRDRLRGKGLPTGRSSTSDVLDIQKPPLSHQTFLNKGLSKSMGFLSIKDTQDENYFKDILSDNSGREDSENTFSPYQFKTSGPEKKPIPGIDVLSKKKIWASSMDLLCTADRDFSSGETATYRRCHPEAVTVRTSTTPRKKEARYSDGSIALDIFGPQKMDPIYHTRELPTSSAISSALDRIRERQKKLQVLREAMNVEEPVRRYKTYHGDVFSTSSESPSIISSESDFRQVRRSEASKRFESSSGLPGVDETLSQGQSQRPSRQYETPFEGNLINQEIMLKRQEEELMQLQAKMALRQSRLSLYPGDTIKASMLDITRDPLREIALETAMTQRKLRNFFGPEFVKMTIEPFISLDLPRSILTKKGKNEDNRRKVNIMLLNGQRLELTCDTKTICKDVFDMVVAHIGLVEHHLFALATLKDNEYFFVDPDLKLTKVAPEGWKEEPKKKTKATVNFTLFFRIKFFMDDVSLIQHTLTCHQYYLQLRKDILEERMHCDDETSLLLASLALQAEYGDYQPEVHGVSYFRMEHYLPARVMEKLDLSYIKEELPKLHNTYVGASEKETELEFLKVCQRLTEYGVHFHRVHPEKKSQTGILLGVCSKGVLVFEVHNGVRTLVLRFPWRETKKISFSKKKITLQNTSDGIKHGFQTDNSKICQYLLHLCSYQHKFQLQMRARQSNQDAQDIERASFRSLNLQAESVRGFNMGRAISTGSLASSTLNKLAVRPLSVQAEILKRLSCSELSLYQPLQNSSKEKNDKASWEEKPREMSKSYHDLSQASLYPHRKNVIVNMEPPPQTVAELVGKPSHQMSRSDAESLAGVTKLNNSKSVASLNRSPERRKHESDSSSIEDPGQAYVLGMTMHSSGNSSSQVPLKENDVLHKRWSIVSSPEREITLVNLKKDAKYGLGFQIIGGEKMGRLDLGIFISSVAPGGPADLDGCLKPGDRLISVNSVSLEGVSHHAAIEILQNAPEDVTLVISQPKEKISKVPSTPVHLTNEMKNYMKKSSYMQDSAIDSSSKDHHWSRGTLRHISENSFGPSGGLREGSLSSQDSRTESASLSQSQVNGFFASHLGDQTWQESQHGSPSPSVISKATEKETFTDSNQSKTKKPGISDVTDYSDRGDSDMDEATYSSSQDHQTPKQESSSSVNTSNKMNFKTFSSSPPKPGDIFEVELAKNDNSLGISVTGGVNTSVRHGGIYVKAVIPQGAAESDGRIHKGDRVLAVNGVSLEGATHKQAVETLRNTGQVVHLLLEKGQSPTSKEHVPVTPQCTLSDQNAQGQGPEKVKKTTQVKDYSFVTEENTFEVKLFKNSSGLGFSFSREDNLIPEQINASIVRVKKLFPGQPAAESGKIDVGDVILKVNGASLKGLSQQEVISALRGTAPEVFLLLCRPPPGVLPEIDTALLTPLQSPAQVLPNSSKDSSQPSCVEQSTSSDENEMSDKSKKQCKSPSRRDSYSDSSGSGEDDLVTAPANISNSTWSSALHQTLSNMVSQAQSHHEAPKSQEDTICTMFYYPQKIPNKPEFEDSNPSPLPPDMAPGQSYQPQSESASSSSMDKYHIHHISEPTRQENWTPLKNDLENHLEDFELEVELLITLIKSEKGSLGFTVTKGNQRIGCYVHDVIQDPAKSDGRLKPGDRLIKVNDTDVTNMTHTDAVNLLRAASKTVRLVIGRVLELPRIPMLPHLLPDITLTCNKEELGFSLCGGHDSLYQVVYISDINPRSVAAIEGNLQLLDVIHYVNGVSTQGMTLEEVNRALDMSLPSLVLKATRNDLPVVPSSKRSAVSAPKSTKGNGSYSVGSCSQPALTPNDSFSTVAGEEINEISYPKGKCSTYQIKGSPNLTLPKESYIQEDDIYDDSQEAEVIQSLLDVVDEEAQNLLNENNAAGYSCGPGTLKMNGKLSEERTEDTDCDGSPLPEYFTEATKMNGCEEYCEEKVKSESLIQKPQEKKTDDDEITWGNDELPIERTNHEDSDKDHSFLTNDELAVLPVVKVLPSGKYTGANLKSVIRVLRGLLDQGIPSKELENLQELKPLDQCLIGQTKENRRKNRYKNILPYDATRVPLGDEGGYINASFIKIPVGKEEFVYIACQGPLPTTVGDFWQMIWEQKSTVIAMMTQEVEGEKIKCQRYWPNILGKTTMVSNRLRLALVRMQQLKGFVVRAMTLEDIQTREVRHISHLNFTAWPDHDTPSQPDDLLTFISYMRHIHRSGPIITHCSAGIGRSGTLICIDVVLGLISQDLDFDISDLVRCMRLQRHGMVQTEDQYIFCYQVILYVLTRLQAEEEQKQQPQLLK

In turn, `O=C(Nc1nccs1)C(c1ccccc1)S(=O)(=O)O` (stereo unspecified) yielded an IC50 in assay [1] of 72 µM.
For the molecule `Cc1cccc(C(C(=O)Nc2nc3ccccc3s2)S(=O)(=O)O)c1` (stereo unspecified), the IC50 in assay [1] was above 200 µM.
Still for that read-out and setting: for `CCOC(=O)c1ccc2nc(NC(=O)C(c3ccccc3)S(=O)(=O)O)sc2c1` (stereo unspecified) the value was 3.1 µM.
As to `O=C(Nc1cnc2ccccc2c1)C(c1ccccc1)S(=O)(=O)O` (stereo unspecified), the IC50 in assay [2] and in assay [3] was above 200 µM throughout.
In turn, `N#Cc1cccc(C(C(=O)Nc2nc3ccccc3s2)S(=O)(=O)O)c1` (stereo unspecified) came in with a 50% inhibitory concentration (IC50) in assay [1] above 200 µM.
The same measure, in the same setting: for `O=C(Nc1nc2ccccc2s1)C(c1ccccc1F)S(=O)(=O)O` (stereo unspecified) the value was above 200 µM; for `CCCNC(=O)C(c1ccccc1)S(=O)(=O)O` (stereo unspecified), above 200 µM.
Regarding `O=C(Nc1nc2ccccc2s1)C(c1ccccc1)S(=O)(=O)O` (stereo unspecified), the Ki in assay [4] was 3.2 µM; in assay [6], 1.7 µM. The values for the IC50 in assay [5] and in assay [3] were 69.9 µM and above 200 µM, respectively.
`O=C(Nc1nc2ccccc2s1)C(c1cccc(C(F)(F)F)c1)S(=O)(=O)O` (stereo unspecified) showed a half-maximal inhibitory concentration (IC50) in assay [1] above 200 µM.
The same measure, in the same setting: next, `O=C(Nc1nc2ccccc2s1)C(c1ccc(Br)cc1)S(=O)(=O)O` (stereo unspecified): 106 µM.
On to `O=C(Nc1ccc2nc(C(F)(F)F)[nH]c2c1)C(c1ccccc1)S(=O)(=O)O` (stereo unspecified), for which the IC50 in assay [3] and in assay [7] was above 200 µM throughout.
Consider `O=C(Nc1nc2ccccc2s1)C(c1ccccc1Cl)S(=O)(=O)O` (stereo unspecified), for which the IC50 in assay [1] is above 200 µM.
The same measure, in the same setting: for `O=C(Nc1nc2ccccc2s1)C(c1cccc(F)c1)S(=O)(=O)O` (stereo unspecified) the value was 50 µM.
`O=C(Nc1ccc(N2CCOCC2)cc1)C(c1ccccc1)S(=O)(=O)O` (stereo unspecified): the IC50 in assay [2] and in assay [3] was above 200 µM throughout.
As for `O=C(Nc1ccccc1)C(c1ccccc1)S(=O)(=O)O` (stereo unspecified), the IC50 in assay [1] was above 100 µM.
With `O=C(Cc1ccccc1)Nc1nc2ccc([N+](=O)[O-])cc2s1`, the IC50 in assay [1] was above 100 µM. In addition, the inhibition result in assay [8] was “inactive”.
The molecule `Cc1ccc(C(C(=O)Nc2nc3ccccc3s2)S(=O)(=O)O)cc1` (stereo unspecified) came in with an IC50 in assay [1] of 91.4 µM. That is a double-digit micromolar value.
Still for that read-out and setting: for `Cc1ccccc1C(C(=O)Nc1nc2ccccc2s1)S(=O)(=O)O` (stereo unspecified) the value was above 200 µM.
Same read-out and setting: for `O=C(Nc1nc2ccccc2s1)C(c1cccc([N+](=O)[O-])c1)S(=O)(=O)O` (stereo unspecified) the value was above 200 µM.

One may read the IC50 as the concentration that gives 50% inhibition. One may read the Ki as a dissociation constant, usually derived from enzyme kinetics or from competition with a known ligand. High values mean weaker binding, low ones tighter binding.
